What was measured:
OVCAR-3 = test: In vitro cytotoxicity value corresponding to 50% growth inhibition against OVCAR-3 (ovarian) cell line.; assay type: functional; conditions: Homo sapiens
UACC-62 = test: In vitro cytotoxicity value corresponding to 50% growth inhibition against UACC-62(melanoma) cell line.; assay type: functional; conditions: Homo sapiens
HCT-116 = test: In vitro cytotoxicity value corresponding to 50% growth inhibition against HCT116 (colon) cell line.; assay type: functional; conditions: Homo sapiens
SF-539 = test: The In vitro cytotoxicity corresponding to 50% growth inhibition against […] (central nervous system) cell line.; assay type: functional; conditions: Homo sapiens
SN12C = test: In vitro cytotoxicity value corresponding to 50% growth inhibition against SN12C (renal) cell line.; assay type: functional; conditions: Homo sapiens
HOP-62 = test: In vitro cytotoxicity value corresponding to 50% growth inhibition against HOP-62(non small cell lung) cell line.; assay type: functional; conditions: Homo sapiens
DU-145 = test: The In vitro cytotoxicity value corresponding to 50% growth inhibition against DU-145 (prostate) cell line.; assay type: functional; conditions: Homo sapiens
[1] = target: Tubulin beta chain (Bos taurus) (UniProt Q6B856); test: Evaluated for % inhibition of colchicine binding to tubulin.; set-up: concentration or dose not given beside the values; conditions: concentration not given here
Summary of the method: (§1)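 Mixtures held 1.0 µM bovine brain tubulin (0.1 mg/mL), 5.0 µM [³H]colchicine and 50 µM inhibitor, incubated 10 min at 37 °C. Bound-colchicine inhibition is given as percent, from triplicate samples in each experiment.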

Tubulin [2] = target: T1, Tubulin (Bos taurus, UniProt Q6B856+Q862L2+Q862F3); test: Evaluated for inhibition of tubulin polymerization.; assay type: functional
Summary of the method: (§2)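 Electrophoretically homogeneous bovine brain tubulin at 1.2 mg/mL (12 µM), preincubated at 26 °C with varying compound concentrations, then chilled on ice before GTP was added. Assembly was followed at 26 °C by turbidity at 350 nm, and the extent was read at 20 min. IC50 was derived graphically from at least two independent assays.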

[3] = system: Panel (Carcinoma cell lines); test: Mean graph midpoint for growth inhibition of all human cancer cell lines; assay type: functional
MDA-MB-435 = test: In vitro cytotoxicity value corresponding to 50% growth inhibition against MDA-MB-435 (breast) cell line.; assay type: functional; conditions: Homo sapiens
[4] = target: Estrogen receptor (Rattus norvegicus) (UniProt P06211+Q62986); test: Relative binding affinity for estrogen receptor using a tritium labeled estrogen as the tracer and immature rat uterine cytosol; assay type: protein assay; conditions: Uterus
Summary of the method: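 Competitive radiometric binding with a tritiated estrogen tracer and immature rat uterine cytosol as receptor source, incubated at 0 °C for 18 or 20 h. […] Coefficient of variation between replicate experiments is typically below 30%.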

Tubulin (Bos taurus) = Tubulin (Bos taurus) (UniProt Q6B856+Q862L2+Q862F3); test: The compound was evaluated for inhibition of colchicine binding to tubulin.; assay type: protein assay; conditions: concentration not given here; summary of the method: as §1
Tubulin [5] = target: T1, Tubulin; test: The compound was evaluated for inhibition of tubulin polymerization, which is purified from bovine brain; assay type: functional; summary of the method: as §2

Tubulin beta chain (Bos taurus), sequence (Q6B856 whole entry): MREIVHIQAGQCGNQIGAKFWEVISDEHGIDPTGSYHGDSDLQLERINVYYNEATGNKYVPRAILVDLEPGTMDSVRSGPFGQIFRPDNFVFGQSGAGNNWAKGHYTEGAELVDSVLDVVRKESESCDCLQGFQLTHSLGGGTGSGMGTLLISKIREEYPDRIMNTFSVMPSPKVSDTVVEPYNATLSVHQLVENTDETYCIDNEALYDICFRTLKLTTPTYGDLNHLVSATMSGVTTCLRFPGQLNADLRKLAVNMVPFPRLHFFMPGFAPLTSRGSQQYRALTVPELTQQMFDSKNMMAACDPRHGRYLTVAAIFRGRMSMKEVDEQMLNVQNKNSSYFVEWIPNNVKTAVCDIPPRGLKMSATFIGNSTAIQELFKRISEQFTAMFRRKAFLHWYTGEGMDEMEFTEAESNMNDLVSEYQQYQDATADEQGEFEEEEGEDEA

Structure (SMILES)	GI50 (OVCAR-3)	GI50 (UACC-62)	GI50 (HCT-116)	GI50 (SF-539)	GI50 (SN12C)	GI50 (HOP-62)	GI50 (DU-145)	inhibition [1]	IC50 (Tubulin [2])	GI50 [3]	GI50 (MDA-MB-435)	relative binding affinity (RBA) [4]	inhibition (Tubulin (Bos taurus))	IC50 (Tubulin [5])
CCOc1cc2c(cc1O)CC[C@@H]1[C@@H]2CC[C@]2(C)[C@@H](O)CC[C@@H]12	16 nM	16 nM	26 nM	14 nM	39 nM	18 nM	65 nM	51%	1300 nM	76 nM	< 10 nM	–	–	–
CCOc1cc2c(c(OCC)c1O)CC[C@@H]1[C@@H]2CC[C@]2(C)[C@@H](O)CC[C@@H]12	90 nM	–	800 nM	–	4800 nM	1300 nM	3300 nM	1.5%	8800 nM	2700 nM	200 nM	–	–	–
CCOc1cc2c(cc1O)/C(=N\N)C[C@@H]1[C@@H]2CC[C@]2(C)[C@@H](O)CC[C@@H]12	5400 nM	880 nM	2100 nM	2800 nM	17000 nM	1200 nM	17000 nM	9.6%	4300 nM	4200 nM	6500 nM	–	–	–
CCOc1cc2c(cc1O)C(=O)C[C@@H]1[C@@H]2CC[C@]2(C)[C@@H](O)CC[C@@H]12	630 nM	10 nM	20 nM	710 nM	180 nM	30 nM	170 nM	19%	4100 nM	130 nM	< 10 nM	–	–	–
CC(=O)Oc1cc2c(cc1OCC(F)(F)F)[C@H]1CC[C@]3(C)[C@@H](OC(C)=O)CC[C@H]3[C@@H]1CC2=O	24000 nM	18000 nM	21000 nM	23000 nM	20000 nM	20000 nM	20000 nM	–	> 40000 nM	20000 nM	18000 nM	–	–	–
CCOc1cc2c(cc1O)[C@@H](O)C[C@@H]1[C@@H]2CC[C@]2(C)[C@@H](O)CC[C@@H]12	350 nM	280 nM	350 nM	–	660 nM	–	710 nM	12%	2900 nM	830 nM	5400 nM	–	–	–
CC(=O)Oc1cc2c(cc1OC(C)=O)[C@H]1CC[C@]3(C)[C@@H](OC(C)=O)CC[C@H]3[C@@H]1CC2	6400 nM	2500 nM	5100 nM	3500 nM	5100 nM	4800 nM	3200 nM	–	> 40000 nM	3700 nM	320 nM	–	–	–
CCOc1cc2c(cc1O)/C(=N\NS(=O)(=O)c1ccc(C)cc1)C[C@@H]1[C@@H]2CC[C@]2(C)[C@@H](O)CC[C@@H]12	3200 nM	–	6700 nM	3500 nM	12000 nM	5100 nM	15000 nM	–	> 40000 nM	6200 nM	–	–	–	–
CCOc1cc2c(cc1O)/C(=N\O)C[C@@H]1[C@@H]2CC[C@]2(C)[C@@H](O)CC[C@@H]12	17 nM	17 nM	11 nM	13 nM	21 nM	11 nM	26 nM	–	–	79 nM	10 nM	< 0.001	63%	1100 nM

— ChEMBL document CHEMBL1130095, “Synthesis of analogs of 2-methoxyestradiol with enhanced inhibitory effects on tubulin polymerization and cancer cell growth” (J Med Chem, 1997)
